# An excerpt weighted towards active compounds, which were near 5.5% of everything screened.
# STAT1 act – STAT1 signaling activators, primary screen, cell-based, HTS, luciferase reporter | NIH 3T3 STAT1-luciferase reporter, IFN-gamma, luminescence; 100% = IFN-gamma alone, no compound | activation (% of control), % at 5.5 µM | actives 2.6% (n = 200,000);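 active means activation above the screen-wide mean activation plus 3 SD, cut at about 130% in these data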;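 further: raw ratio to IFN-gamma control signal so 100% means no change and 0% no light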
# STAT3 activator – IL-6 driven STAT3 reporter potentiators, primary screen, U3A cells, luciferase, luminescence, MLSCN library | IL-6 STAT3-luciferase reporter; 100% = signal with IL-6 EC80 alone | activation (% of control), % at 5.6 µM | actives 0.91% (n = 190,000) | AID 871, 2007;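 active means activation above the screen-wide mean of compound activation plus 3 SD, cut at about 130% in these data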;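 further: 0% = background luminescence of wells with medium and substrate only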
#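 Test system: STAT3-luciferase reporter U3A cells; Detection: reporter luminescence signal; Times: 1 h compound pre-exposure, 6 h IL-6 stimulation, 37 °C; Benchmarks: IL-6-only high control; Also added: IL-6 stimulus at 33 ng/mL final.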
# HSV replic up – enhancers of HSV replication in host cells, fold increase, host cell viability. HSV replication augmentation in cells. maximum fold increase. actives 0.005% (n = 220,000); in the data active means maximum fold increase above about 1.5; inconclusive means no clear call, values can overlap the other calls; tested in PC3 cells
# STAT3 blocker – IL-6 driven STAT3 reporter inhibitors, primary screen, U3A cells, luciferase, luminescence, MLSCN library; IL-6 STAT3-luciferase reporter; host cell line lacks STAT1; inhibition, % at 5.5 µM; actives 0.89% (n = 190,000); AID 862, 2007;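 active means inhibition above the mean inhibition across all screened compounds plus 3 SD, cut at about 44% in these data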;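 further: 0% = DMSO only wells and 100% = 100 µM nifuroxazide control wells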
# Cl transport mod – KCC2 cotransporter modulators, thallium flux, primary screen, cell-based, HEK293 KCC2, FluoZin-2 fluorescence, MLSMR; actives 2.2% (n = 190,000); AID 1456, 2008; KCC2 cells, thallium flux FluoZin-2 fluorescence; B-score of Tl+ flux slope (higher = more flux/activation; lower = inhibition) at 10 µM; Solute carrier family 12 member 5 (Homo sapiens), Q9H2X9;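 active means thallium flux slope and its plate-corrected score both differing from the plate sample mean at a set confidence after two filtering rounds, in either direction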;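 further: slope of fluorescence scaled to starting intensity during 10 to 20 s after thallium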
# STAT1 inh – STAT1 signaling inhibitors, primary screen, cell-based, HTS, luciferase reporter; NIH 3T3 STAT1-luciferase reporter, IFN-gamma, luminescence; inhibition, % at 5.5 µM; actives 0.35% (n = 200,000); AID 920, 2007;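 active means inhibition above a set limit, the mean inhibition across all tested compounds plus 3 SD, cut at about 34% in these data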;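 further: 0% = IFN-gamma with DMSO and 100% = IFN-gamma with 300 µM nifuroxazide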
# Starred values were filed as active, the others as inactive; i = inactive; u = inconclusive; x = no result shown.
SMILES,STAT1 act,STAT3 activator,HSV replic up,STAT3 blocker,Cl transport mod,STAT1 inh
O=C1CCCCC1Sc1nnc(Nc2ccccc2)s1 (stereo unspecified),144*,112,i,-12,-0.73,-49
c1ccc(OCCSc2nnc3sc4ccccc4n23)cc1,54,31,i,87*,-2.1,50*
Cc1c(Cl)cccc1NC(=S)Nc1ccccn1,112,127,i,-24,-0.082,-15
Nc1nc(-c2ccc3ccccc3c2)c(C2(O)C(=O)Nc3c(Br)cc(F)cc32)s1 (stereo unspecified),101,102,i,4,0.96,-1
COc1cc(NC(=O)c2ccc(Cl)cc2)c(OC)cc1NC(=O)CN1CCOCC1,110,101,i,1,-5.2*,-11
COc1ccc(C(=O)COC(=O)[C@H](C)Nc2ccc(C(F)(F)F)cc2[N+](=O)[O-])c(OC)c1,102,107,i,-6,0.38,-2
C=CCSc1ncc(CO)n1Cc1ccccc1,96,105,i,4,-0.12,5
Cc1[nH]c2ccccc2c1N=Nc1cccc(C(=O)O)c1,147*,109,i,-9,-1.7,-52
CSc1cccc(NC(=O)/C=C/c2ccccc2)c1,133*,97,i,5,-0.48,-36
Cc1cccc(NC(=O)Nc2cccc(F)c2)n1,125,100,i,6,0.092,-27
O=C(Nc1ccc2nsnc2c1)NC1CCCCC1,131*,107,x,-8,0.5,-34
CCCCn1c(N)c(C(=S)NC(=O)CC(C)C)c(=O)n(C)c1=O,91,95,i,5,24*,10
CCOC(=O)c1c(-c2ccccc2)cn2c(C)cc(C)nc12,138*,91,i,15,0.64,-46
Cn1c(SCc2ccc(Cl)cc2)nc(C(F)(F)F)cc1=O,101,98,i,9,1.5,-1
O=C(O)c1ccc(NC2=Nc3cccc4cccc2c34)cc1,x,x,i,x,-1.3,x
C/C(=N/NC(=O)c1ccoc1C)c1ccc(N2CCOCC2)cc1,146*,99,i,4,-0.35,-51
COc1ccc(N2CCN(C(=O)c3cccnc3)CC2)c([N+](=O)[O-])c1,101,104,i,1,1.7,-1
CCOc1ccc(N=C(/C(C(=O)C(=O)N2CCOCC2)=C(\O)c2ccccc2)c2ccccc2)cc1,139*,96,x,9,1.5,-44
CCOC(=O)c1sc(NC(=S)NC(=O)c2ccccc2)c(C(=O)OCC)c1C,97,98,i,1,0.47,3
CC(C)OC(=O)NCCOC(=O)Nc1ccc(Cl)cc1,94,97,i,8,-0.61,4
Cc1ccccc1OCC(=O)NC(=S)Nc1ccc2c3c(cccc13)CC2,92,97,i,5,-0.47,9
CC(C)c1ccc(C(=O)NN2C(=O)C3CCCCC3C2=O)cc1 (stereo unspecified),144*,92,i,17,-0.53,-48
CC(=O)NCC(=O)OCC(=O)c1ccc(Cl)cc1,103,108,i,-7,0.028,-5
COc1cccc(C(=O)NCCSc2ccc(C)cc2)c1,101,95,i,6,-0.87,-1
CC1=NN(c2ccc(C)cc2C)C(=O)C1C(c1cccc(O)c1)C1C(=O)N(c2ccc(C)cc2C)N=C1C (stereo unspecified),105,105,i,-9,-0.67,-5
SMILES,STAT1 act,STAT3 activator,HSV replic up,STAT3 blocker,Cl transport mod,STAT1 inh
CN(CCc1ccccn1)C(=O)CCc1nnc(CCCc2ccccc2)o1,133*,103,i,-1,0.75,-38
CCn1c(CNC(=O)c2cccs2)n[nH]c1=S,96,93,i,13,0.2,4
Cc1csc(NC(=O)CSc2nsc(SCC(=O)Nc3nc(C)cs3)c2C#N)n1,132*,80,i,25,1.1,-35
O=C(c1ccc(Br)o1)N1CCN(c2ccc3nnc(-c4ccccc4)n3n2)CC1,88,123,i,-22,-0.92,13
Cc1[nH]c2ccccc2c1CC(=O)O,99,133*,i,-34,x,1
COc1cc(/C=N/Nc2nc3ccccc3s2)cc([N+](=O)[O-])c1O,x,x,i,x,-2.2,x
O=C(Nc1ccc(C#Cc2ccccc2)cc1)C1CC1,196*,143*,i,-46,x,-107
COC(=O)c1ccc(NC(=S)NC(=O)c2cc(-c3ccccc3)nc3ccccc23)cc1,103,111,x,-13,6*,-3
COc1ccc(CC(=O)NCc2csc(-c3cccs3)n2)cc1OC,x,x,i,x,-0.0014,x
Cc1cc(N)n2ncc(-c3ccccc3)c2n1,150*,122,i,-16,-0.19,-55
O=C(Nc1ccc([N+](=O)[O-])cc1)c1ccccc1F,138*,90,i,14,-0.21,-43
COC1=C(Nc2ccccc2)C(=O)c2ccccc2C1=O,114,134*,i,-38,0.18,-15
O=C(NCc1ccco1)Nc1ccc(Br)cc1Cl,133*,82,i,24,-1.4,-36
COc1ccc(C(=O)OCCc2ccc(O)cc2)cc1,148*,93,i,6,-2.2,-53
CSc1cccc(NC(=O)CN(Cc2ccc(Cl)cc2)S(C)(=O)=O)c1,102,103,i,3,0.04,-3
Cc1[nH]n(-c2ccc(Cl)cc2)c(=O)c1/C=N/c1nnc(-c2ccccc2)s1,102,107,i,-12,45*,-3
Cc1c(C(=O)C(=O)NCCCn2ccnc2)c2ccccc2n1C,88,96,i,10,x,11
O=C(Nc1ccccc1C(=O)O)c1ccc(Cl)c(S(=O)(=O)N2CCOCC2)c1,53,88,i,19,x,51*
CCOC(=O)c1sc(NC(=O)c2ccc3ncsc3c2)nc1C,148*,74,i,32,-0.4,-50
COc1ccc(OC)c(NC(=O)C(=O)NNC(=O)COc2ccc(Br)cc2C)c1,102,95,i,12,91*,-4
COc1cccc(Nc2nc(N)nc(-c3oc4ccccc4c3C)n2)c1,134*,123,i,-24,-0.83,-38
Cn1c(-c2sc3ccccc3c2Cl)n[nH]c1=S,101,95,i,8,13*,-1
c1ccc(CN2CCCC3(CCCN(Cc4nc(COc5ccccc5)no4)C3)C2)cc1 (stereo unspecified),106,117,i,-20,-3.6,-7
Cc1ccc(Nc2nc(=O)c3cccnc3s2)cc1,137*,144*,i,-47,0.43,-41
Cc1ccc(NC(=O)COC(=O)C2CSC3(C)CCC(=O)N23)cc1S(=O)(=O)N1CCOCC1 (stereo unspecified),102,110,i,-11,-0.89,-4
CCCCN1C=CC(=C2N=c3cccc([N+](=O)[O-])c3=N2)C=C1,111,104,i,-5,-0.099,-13
Brc1cc2c(cc1/C=N/Nc1nc3ccccc3s1)OCO2,132*,121,i,-26,0.041,-36
